“Also recorded” adds a separate entry of the source.
How the values were obtained:
[1] = molecular target: T1, MMUT WT (Homo sapiens, UniProt P22033); experiment: Activity screen; type: biochemical; settings: cobamide 1 μM, MMUT WT 0.01 μM, 30 minutes
T1 sequence (P22033 33-750): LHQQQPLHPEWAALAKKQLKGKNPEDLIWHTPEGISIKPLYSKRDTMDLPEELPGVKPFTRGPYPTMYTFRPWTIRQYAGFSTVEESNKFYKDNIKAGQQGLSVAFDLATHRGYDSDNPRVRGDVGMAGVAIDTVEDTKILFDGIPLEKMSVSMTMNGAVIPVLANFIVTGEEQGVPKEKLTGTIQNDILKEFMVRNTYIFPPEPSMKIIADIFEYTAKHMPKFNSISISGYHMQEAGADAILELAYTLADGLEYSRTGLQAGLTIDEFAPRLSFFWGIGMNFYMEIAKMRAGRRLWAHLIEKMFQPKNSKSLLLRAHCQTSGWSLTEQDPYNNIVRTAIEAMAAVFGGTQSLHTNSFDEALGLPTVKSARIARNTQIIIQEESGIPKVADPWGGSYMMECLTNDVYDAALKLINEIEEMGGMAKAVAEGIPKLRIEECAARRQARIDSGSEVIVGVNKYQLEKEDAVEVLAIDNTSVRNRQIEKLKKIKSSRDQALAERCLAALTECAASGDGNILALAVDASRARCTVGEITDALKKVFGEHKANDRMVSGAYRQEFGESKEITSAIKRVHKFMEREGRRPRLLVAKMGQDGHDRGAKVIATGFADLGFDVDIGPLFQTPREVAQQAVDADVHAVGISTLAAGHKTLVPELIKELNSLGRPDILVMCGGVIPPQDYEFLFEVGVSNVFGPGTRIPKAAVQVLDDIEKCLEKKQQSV
How it was run: (§1)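 At 30 °C, reaction was started with thiokinase, MgCl₂, ADP and methylmalonyl-CoA. Final levels were cofactor 1 μM and (R)-methylmalonyl-CoA 2 mM. Enzyme was WT 0.01 μM, G717V 1 μM, other variants 0.1 μM. After 30 min, an aliquot went into 2.5 mM DTNB; CoA was taken from A412 (ε 14,150 M⁻¹ cm⁻¹).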

[2] = tested on: MMUT variants G648D, V633G, G717V, P86L, Y100C, Y231N; experiment: Activity screen; type: biochemical, human; settings: cobamide 1 μM, variants 0.1 μM (G717V 1 μM), 30 minutes
How it was run: as §1

[3] = molecular target: T2, MMUT (methylmalonyl-CoA mutase) (Homo sapiens, UniProt P22033); experiment: Coupled thiokinase/DTNB spectrophotometric MMUT activity assay; type: biochemical; settings: for MMUT activity with the cobamide (in words): coupled spectrophotometric assay; for KM, app relative to AdoCbl: higher than AdoCbl
T2 sequence (P22033 33-750): T1 sequence (P22033 33-750)
How it was run: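 In the coupled kinetic assay, succinyl-CoA was converted by thiokinase to CoA, which was detected spectrophotometrically with DTNB. C-terminally His-tagged MMUT was at 10 nM. Enzymatically made (R)-methylmalonyl-CoA was fixed at 4 mM. Adenosylated cofactor was varied per cofactor, from 0.031 μM at lowest to 12 μM at highest. K_M,app and k_cat come from ≥5 replicates over ≥2 independent experiments and two biological samples.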

[4] = molecular target: T2, MMUT (methylmalonyl-CoA mutase); experiment: Cobamide equilibrium binding by quenching of intrinsic protein fluorescence; settings: for binding to MMUT (in words): micromolar cobamide concentrations
How it was run: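 Fluorescence quenching used MMUT at 0.2 μM, from N-terminal His-tag (E. coli BL21(DE3)pLysS) and C-terminal His-tag preparations. Adenosylated cofactor was titrated at 0.19–2.5 μM or 0.23–2.5 μM, depending on cofactor class. Plate-reader excitation/emission was 282/340 nm. Kd came from a quadratic fit allowing for ligand depletion. Values were averaged over ≥5 technical replicates from ≥2 independent experiments.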

[5] = molecular target: T2, MMUT (methylmalonyl-CoA mutase); experiment: Binding kinetics by stopped-flow fluorescence spectroscopy; settings: MMUT 0.2 μM, cobamide 4.8 – 16.2 μM (to 24.3 μM for Ado[Phe]Cba)
How it was run: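 Stopped-flow fluorimetry used C-terminally His-tagged MMUT at 0.2 μM final after mixing. Adenosylated cofactor was added at 4.8, 7.2, 10.8 and 16.2 μM (24.3 μM for one cofactor). Excitation was 282 nm, with emission through a 320 nm long-pass filter. Traces, minus the buffer-addition control, were fitted to first-order exponential decay to give k_obs. k_on was the slope of k_obs versus concentration, from four technical replicates.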

[6] = tested on: Human intrinsic factor (IF); settings: cited from earlier work

C/C1=C2/[N-][C@H]([C@H](CC(N)=O)[C@@]2(C)CCC(=O)NC[C@@H](C)OP(=O)([O-])O[C@H]2[C@@H](O)[C@@H](n3cnc4cccc(C)c43)O[C@@H]2CO)[C@]2(C)N=C(/C(C)=C3N=C(/C=C4N=C1[C@@H](CCC(N)=O)C\4(C)C)[C@@H](CCC(N)=O)[C@]\3(C)CC(N)=O)[C@@H](CCC(N)=O)[C@]2(C)CC(N)=O.[CH2-][C@H]1O[C@@H](n2cnc3c(N)ncnc32)[C@H](O)[C@@H]1O.[Co+3] [J, 7-methylbenzimidazolylcobamide]
activity of WT MMUT with the cobamide (in words) [1]: active | activity of MMUT variants with the cobamide (in words) [2]: partially or entirely lost the ability to use

C/C1=C2/[N-][C@H]([C@H](CC(N)=O)[C@@]2(C)CCC(=O)NC[C@@H](C)OP(=O)([O-])O[C@H]2[C@@H](O)[C@@H](Oc3ccc(C)cc3)O[C@@H]2CO)[C@]2(C)N=C(/C(C)=C3N=C(/C=C4N=C1[C@@H](CCC(N)=O)C\4(C)C)[C@@H](CCC(N)=O)[C@]\3(C)CC(N)=O)[C@@H](CCC(N)=O)[C@]2(C)CC(N)=O.[CH2-][C@H]1O[C@@H](n2cnc3c(N)ncnc32)[C@H](O)[C@@H]1O.[Co+3] [Ado[Cre]Cba]
KM, app (in words) [3]: in the range of the benzimidazolyl cobamides | MMUT activity with the cobamide (in words) [3]: active | binding to MMUT (in words) [4]: bound too strongly to measure a Kd value; also recorded: higher affinity for Ado[Cre]Cba than AdoCbl | activity of WT MMUT with the cobamide (in words) [1]: active | activity of MMUT variants with the cobamide (in words) [2]: supported activity to a large extent in all of the variants | kon relative to AdoCbl (in words) [5]: about six times higher

3-deazaadeninylcobamide
activity of WT MMUT with the cobamide (in words) [1]: No activity

cyanobenzimidazolylcobamide [CN[Bza]Cba]
IF affinity, lower than affinity for CNCbl [6]: no more than 2 fold

C/C1=C2/[N-][C@H]([C@H](CC(N)=O)[C@@]2(C)CCC(=O)NC[C@@H](C)OP(=O)([O-])O[C@H]2[C@@H](O)[C@@H](n3cnc4ccccc43)O[C@@H]2CO)[C@]2(C)N=C(/C(C)=C3N=C(/C=C4N=C1[C@@H](CCC(N)=O)C\4(C)C)[C@@H](CCC(N)=O)[C@]\3(C)CC(N)=O)[C@@H](CCC(N)=O)[C@]2(C)CC(N)=O.[CH2-][C@H]1O[C@@H](n2cnc3c(N)ncnc32)[C@H](O)[C@@H]1O.[Co+3] [Ado[Bza]Cba]
MMUT activity with the cobamide (in words) [3]: active | KM, app relative to AdoCbl [3]: 10 fold | difference in Kd relative to AdoCbl [4]: ~ 25 fold | activity of WT MMUT with the cobamide (in words) [1]: active

purinylcobamide
activity of WT MMUT with the cobamide (in words) [1]: No activity

C/C1=C2/[N-][C@H]([C@H](CC(N)=O)[C@@]2(C)CCC(=O)NC[C@@H](C)OP(=O)([O-])O[C@H]2[C@@H](O)[C@@H](Oc3ccccc3)O[C@@H]2CO)[C@]2(C)N=C(/C(C)=C3N=C(/C=C4N=C1[C@@H](CCC(N)=O)C\4(C)C)[C@@H](CCC(N)=O)[C@]\3(C)CC(N)=O)[C@@H](CCC(N)=O)[C@]2(C)CC(N)=O.[CH2-][C@H]1O[C@@H](n2cnc3c(N)ncnc32)[C@H](O)[C@@H]1O.[Co+3] [Ado[Phe]Cba, adenosylphenolylcobamide]
MMUT activity with the cobamide (in words) [3]: active | KM, app relative to AdoCbl [3]: 100 fold | activity of WT MMUT with the cobamide (in words) [1]: active

C/C1=C2/[N-][C@H]([C@H](CC(N)=O)[C@@]2(C)CCC(=O)NC[C@@H](C)O)[C@]2(C)N=C(/C(C)=C3N=C(/C=C4N=C1[C@@H](CCC(N)=O)C\4(C)C)[C@@H](CCC(N)=O)[C@]\3(C)CC(N)=O)[C@@H](CCC(N)=O)[C@]2(C)CC(N)=O.[Co+3] [cobinamide]
IF affinity (in words) [6]: low affinity

6-azabenzimidazolylcobamide
activity of WT MMUT with the cobamide (in words) [1]: No activity

adenosyl-5-fluorobenzimidazolylcobamide [compound P]
activity of WT MMUT with the cobamide (in words) [1]: active | activity of MMUT variants with the cobamide (in words) [2]: some variants also had appreciable activity

C/C1=C2/[N-][C@H]([C@H](CC(N)=O)[C@@]2(C)CCC(=O)NC[C@@H](C)OP(=O)([O-])O[C@H]2[C@@H](O)[C@@H](n3cnc4cccc(N)c43)O[C@@H]2CO)[C@]2(C)N=C(/C(C)=C3N=C(/C=C4N=C1[C@@H](CCC(N)=O)C\4(C)C)[C@@H](CCC(N)=O)[C@]\3(C)CC(N)=O)[C@@H](CCC(N)=O)[C@]2(C)CC(N)=O.[CH2-][C@H]1O[C@@H](n2cnc3c(N)ncnc32)[C@H](O)[C@@H]1O.[Co+3] [K, 7-aminobenzimidazolylcobamide]
activity of WT MMUT with the cobamide (in words) [1]: active | activity of MMUT variants with the cobamide (in words) [2]: partially or entirely lost the ability to use

C/C1=C2/[N-][C@H]([C@H](CC(N)=O)[C@@]2(C)CCC(=O)NC[C@@H](C)OP(=O)([O-])O[C@H]2[C@@H](O)[C@@H](n3cnc4nc(C)nc(N)c43)O[C@@H]2CO)[C@]2(C)N=C(/C(C)=C3N=C(/C=C4N=C1[C@@H](CCC(N)=O)C\4(C)C)[C@@H](CCC(N)=O)[C@]\3(C)CC(N)=O)[C@@H](CCC(N)=O)[C@]2(C)CC(N)=O.[CH2-][C@H]1O[C@@H](n2cnc3c(N)ncnc32)[C@H](O)[C@@H]1O.[Co+3] [Ado[2-MeAde]Cba, adenosyl-2-methyladeninylcobamide]
IF binding relative to AdoCbl [6]: six orders of magnitude more weakly

6-methyladeninylcobamide
activity of WT MMUT with the cobamide (in words) [1]: No activity

adenosyladeninylcobamide [Ado[Ade]Cba]
IF binding relative to AdoCbl [6]: six orders of magnitude more weakly

cyano-5-hydroxybenzimidazolylcobamide [CN[5-OHBza]Cba]
IF affinity, lower than affinity for CNCbl [6]: no more than 2 fold

C/C1=C2/[N-][C@H]([C@H](CC(N)=O)[C@@]2(C)CCC(=O)NC[C@@H](C)OP(=O)([O-])O[C@H]2[C@@H](O)[C@@H](n3cnc4cc(C)ccc43)O[C@@H]2CO)[C@]2(C)N=C(/C(C)=C3N=C(/C=C4N=C1[C@@H](CCC(N)=O)C\4(C)C)[C@@H](CCC(N)=O)[C@]\3(C)CC(N)=O)[C@@H](CCC(N)=O)[C@]2(C)CC(N)=O.[CH2-][C@H]1O[C@@H](n2cnc3c(N)ncnc32)[C@H](O)[C@@H]1O.[Co+3] [Ado[5-MeBza]Cba]
MMUT activity with the cobamide (in words) [3]: active | activity of WT MMUT with the cobamide (in words) [1]: active

cyano-para-cresolylcobamide [CN[Cre]Cba]
IF affinity (in words) [6]: low affinity

C/C1=C2/[N-][C@H]([C@H](CC(N)=O)[C@@]2(C)CCC(=O)NC[C@@H](C)O)[C@]2(C)N=C(/C(C)=C3N=C(/C=C4N=C1[C@@H](CCC(N)=O)C\4(C)C)[C@@H](CCC(N)=O)[C@]\3(C)CC(N)=O)[C@@H](CCC(N)=O)[C@]2(C)CC(N)=O.[CH2-][C@H]1O[C@@H](n2cnc3c(N)ncnc32)[C@H](O)[C@@H]1O.[Co] [Ado-cobinamide]
binding to MMUT (in words) [4]: lower affinity than AdoCbl

Source: paper PMC8682075 (Biochimie, 2020)
